Consider 33 compounds from ChEMBL document CHEMBL4396895, “Identification and Optimization of Novel Cathepsin C Inhibitors Derived from EGFR Inhibitors” (J Med Chem, 2019).

The target in data set [1] is T1, Dipeptidyl peptidase 1 (Homo sapiens, UniProt P53634). The data set can be described thus: Inhibition of CatL-activated recombinant human C-terminal His10-tagged cathepsin C (25 to 463 residues) expressed in mouse myeloma cells using Gly-Phe-AFC as substrate preincubated for 3 hrs followed by substrate addition and measured after 60 mins. It counts as cell-free. The method, boiled down: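 Activated rhCatC was diluted to 4.4 nM in 25 mM MES, 50 mM NaCl, 5 mM DTT, 0.01% Triton X-100, pH 6.0. It was preincubated with compound (added in 10% DMSO) for 3 h at RT. Gly-Phe-AFC was then added to 100 μM final and read as fluorescence after 60 min. IC50 came from a sigmoidal nonlinear fit; values are means of at least two experiments.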

Data set [2] concerns the target Epidermal growth factor receptor (Homo sapiens, UniProt P00533). Description: Inhibition of EGFR (unknown origin) up to 10 uM using biotin-labelled peptide as substrate preincubated for 2 hrs followed by substrate addition and measured after 30 mins by HTRF FRET assay. The method, boiled down:
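EGFR WT was used at 0.1 nM final in 50 mM HEPES pH 7.0, 0.02% NaN3, 0.01% BSA, 0.1 mM orthovanadate, 10 mM MgCl2, 2.5 mM DTT, 6.25 nM SEB. It was preincubated with compound for 2 h. Biotin-peptide (1.4 μM) and ATP (20 μM) were then added for 30 min at RT. Read-out was HTRF/TR-FRET (Ex 320, Em 615/665 nm) with a sigmoidal curve fit.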
For orientation: In TR-FRET formats the signal depends on donor and acceptor labels being close together.

In data set [3] the target is T1, Dipeptidyl peptidase 1. The data set can be described thus: Inhibition of cathepsin C in human THP1 cells using H-Gly-Phe-AFC as substrate preincubated for 4 hrs followed by substrate addition and measured after 60 mins. The data set is classed as cell-based. In a few lines:
(§1)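 THP1 or U937 cells, grown in RPMI 1640 with 10% FBS, were seeded at 1.0 × 10^6/mL. They were preincubated with threefold serial dilutions of compound for 4 h at 37 °C. H-Gly-Phe-AFC was then added from a 100 μM solution and fluorescence was read after 60 min at 37 °C. Values are means of at least two experiments.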

Data set [4] can be described thus: Intrinsic clearance in mouse liver microsomes assessed per mg protein measured after 60 mins in presence of NADPH by LC-MS/MS analysis. It counts as ADME, Microsome. The conditions noted are these: read-out: CLH. (Microsomes from liver hold many membrane-bound enzymes, among them those of drug oxidation.)
Data set [5] can be described thus: Intrinsic clearance in rat liver microsomes assessed per mg protein measured after 60 mins in presence of NADPH by LC-MS/MS analysis. It counts as ADME, Microsome. The conditions noted are these: read-out: CLH.
Data set [6] is described as follows: Intrinsic clearance in human liver microsomes assessed per mg protein measured after 60 mins in presence of NADPH by LC-MS/MS analysis. It counts as ADME, Microsome. The conditions noted are these: read-out: CLH.
Data set [7] addresses T1, Dipeptidyl peptidase 1. The data set can be described thus: Inhibition of cathepsin C in human U937 cells using H-Gly-Phe-AFC as substrate preincubated for 4 hrs followed by substrate addition and measured after 60 mins. It counts as cell-based. In a few lines: as §1
The target in data set [8] is T1, Dipeptidyl peptidase 1. The data set can be described thus: Inhibition of cathepsin C (unknown origin). In a few lines:
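Enzyme preincubated with compound 3 h at RT. Gly-Phe-AFC added (100 μM final) and product fluorescence read after 60 min. IC50 from sigmoidal nonlinear regression, mean of at least two experiments.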

Activity calls are given as the source filed them. The calls are words filed in the database; no cut-off is given here.

Take `C=CC(=O)Nc1cccc(Oc2nc(Nc3ccc(N4CCNCC4)cc3)ccc2Cl)c1`: the IC50 (usually the concentration that inhibits the measured activity by half) in data set [1] turned out to be 499 nM.

For `C=CC(=O)Nc1cc(Oc2nc(Nc3ccc(N4CCN(C)CC4)cc3OC)ccc2-c2ccccc2)ccc1C`, in data set [2], the inhibition result was “inactive”. In addition, the IC50 in data set [1] came to 154 nM.

`C=CC(=O)Nc1cccc(Oc2nc(Nc3ccc(N4CCN(C)CC4)cc3OC)ccc2N(C)C)c1`: the 50% inhibitory concentration (IC50) in data set [1] was 1520 nM.

For `C=CC(=O)Nc1cccc(Oc2nc(Nc3ccc(N4CCOCC4)cc3)ccc2Cl)c1`, in data set [1], the half-inhibitory concentration (IC50) was above 10000 nM.

For `C=CC(=O)Nc1cc(Oc2nc(Nc3ccc(N4CCN(C)CC4)cc3OC)ccc2N2CCCC2)ccc1C(F)(F)F`, the IC50 was 6.7 nM in data set [3], 11.5 nM in data set [7] and 4 nM in data set [1]. For the same compound, the microsomal CLint was 866 µL/min/mg in data set [4], 11 µL/min/mg in data set [5] and 3.9 µL/min/mg in data set [6]. In addition, the inhibition entry in data set [2] is “inactive”.

In the case of `C=CC(=O)Nc1cccc(Oc2nc(Nc3ccc(N4CCN(CC5CCCC5)CC4)cc3)ccc2Cl)c1`, the IC50 in data set [1] was above 10000 nM.

Compound `CN(C)C/C=C/C(=O)Nc1cc2c(Nc3ccc(F)c(Cl)c3)ncnc2cc1O[C@H]1CCOC1` [AFATINIB] showed an IC50 in data set [8] above 10000 nM.

Take `C#Cc1ccc(Nc2ccc(N3CCN(C)CC3)cc2OC)nc1Oc1cccc(NC(=O)C=C)c1`: the IC50 in data set [1] was determined as 392 nM.

Turning to `C=CC(=O)Nc1cccc(Oc2nc(Nc3ccc(CCN)cc3)ccc2Cl)c1`, the IC50 in data set [1] came out at 2050 nM.

With `C=CC(=O)Nc1cccc(Oc2nc(Nc3ccc(N4CCN(C)CC4)cc3)ccc2Cl)c1`, the IC50 in data set [1] was determined as 483 nM.

In the case of `C=CC(=O)Nc1cccc(Oc2nc(Nc3ccc(N4CCN(C)CC4)cc3OC)ccc2C(F)(F)F)c1`, the IC50 in data set [1] worked out at 1610 nM.

Turning to `C=CC(=O)Nc1cc(Nc2nccc(-c3cn(C)c4ccccc34)n2)c(OC)cc1N(C)CCN(C)C` [OSIMERTINIB], the IC50 in data set [8] turned out to be 32900 nM.

For `C=CC(=O)Nc1cccc(Oc2nc(Nc3ccc(N4CCN(C)CC4)cc3OC)ccc2N2CCCCC2)c1`, the IC50 in data set [1] was found to be 221 nM.

As to `C=CC(=O)Nc1cccc(Oc2cccc(Nc3ccc(N4CCN(C)CC4)cc3OC)n2)c1`, in data set [1], the IC50 turned out to be 785 nM.

Consider `C=CC(=O)Nc1ccc(C)c(Oc2nc(Nc3ccc(N4CCN(C)CC4)cc3OC)ccc2N2CCCC2)c1`, for which the IC50 in data set [1] was found to be 505 nM.

With `C=CC(=O)Nc1cccc(Oc2nc(Nc3ccc(N4CCN(C)CC4)cc3OC)ccc2C#N)c1`, the IC50 in data set [1] was found to be 835 nM.

Consider `C=CC(=O)Nc1cccc(Oc2nc(Nc3ccc(N4CCN(C)CC4)cc3OC)ccc2N2CCCC2)c1C`, for which, in data set [1], the concentration for half-maximal inhibition (IC50) was above 10000 nM.

Regarding `C=CC(=O)Nc1cc(Oc2nc(Nc3ccc(N4CCN(C(C)=O)CC4)cc3OC)ccc2N2CCCCC2)ccc1C`, the IC50 in data set [1] was 135 nM.

With `C=CC(=O)Nc1cc2c(Nc3ccc(F)c(Cl)c3)ncnc2cc1OCCCN1CCOCC1` [CANERTINIB], the IC50 in data set [8] worked out at 2700 nM.

As to `C=CC(=O)Nc1cc(Oc2nc(Nc3ccc(N4CCN(C)CC4)nc3OC)ccc2N2CCCCC2)ccc1C`, the values for the IC50 in data set [3], in data set [7] and in data set [1] were 6.5 nM, 10 nM and 28.6 nM, respectively. Further, the microsomal CLint in data set [4] was determined as 22 µL/min/mg; in data set [5], 13 µL/min/mg; in data set [6] it was 6 µL/min/mg.

As for `C=CC(=O)Nc1cccc(Oc2nc(Nc3ccc(N4CCN(C)CC4)cc3OC)ccc2N2CCCC2)c1`, the IC50 in data set [1] is 175 nM.

As to `C=CC(=O)Nc1cc(Oc2nc(Nc3ccc(N4CCC(N(C)C)CC4)cc3OC)ccc2N2CCCCC2)ccc1C`, the IC50 was 1 nM in data set [3], 2.2 nM in data set [7] and 15.6 nM in data set [1]. Also, the microsomal CLint in data set [4] was determined as 4 µL/min/mg; in data set [5] it was 4.1 µL/min/mg; in data set [6], 2.5 µL/min/mg.

Regarding `C=CC(=O)Nc1cc(Oc2nc(Nc3ccc(N4CCN(C)CC4)cc3OC)ccc2N2CCCC2)ccc1OC`, the values for the IC50 in data set [3], in data set [7] and in data set [1] were 21.3 nM, 70 nM and 140 nM, respectively.

In the case of `C=CC(=O)Nc1cccc(Oc2nc(Nc3cccc(CN)c3)ccc2Cl)c1`, the IC50 in data set [1] stood at 2150 nM.

Take `C=CC(=O)Nc1cc(Oc2nc(Nc3ccc(N4CCN(C)CC4)cc3OC)ccc2N2CCCCC2)ccc1C(F)(F)F`: the IC50 came to 1.8 nM in data set [3], 2.4 nM in data set [7] and 2.3 nM in data set [1]. Moreover, the microsomal CLint in data set [4] amounted to 15.4 µL/min/mg; in data set [5], 15.1 µL/min/mg; in data set [6], 5.2 µL/min/mg.

In the case of `C=CC(=O)Nc1cccc(Oc2nc(Nc3ccc(N4CCN(CC5CC5)CC4)cc3)ccc2Cl)c1`, the IC50 in data set [1] turned out to be 783 nM.

For the compound `C=CC(=O)Nc1cccc(Oc2nc(Nc3ccc(N4CCN(C)CC4)cc3OC)ccc2N2CCCCCC2)c1`, the IC50 in data set [1] was 271 nM.

Turning to `C=CC(=O)Nc1cc(Oc2nc(Nc3ccc(N4CCN(C)CC4)cc3OC)ccc2N2CCN(C)CC2)ccc1C`, the IC50 in data set [3] came to 2.8 nM; in data set [7] it was 4.7 nM; in data set [1], 46.5 nM. The figures for the microsomal CLint in data set [4], in data set [5] and in data set [6] were 3 µL/min/mg, 2 µL/min/mg and 3.7 µL/min/mg, respectively.

`C=CC(=O)Nc1cc(Oc2nc(Nc3ccc(N4CCN(C)CC4)cc3)ccc2N2CCCCC2)ccc1C`: the IC50 in data set [3] was determined as 2.7 nM; in data set [7] it was 5.8 nM; in data set [1], 17.6 nM. Further, in data set [2], the inhibition entry is “inactive”. In addition, the figures for the microsomal CLint in data set [5] and in data set [6] were 15 µL/min/mg and 2.9 µL/min/mg, respectively.

For `C=CC(=O)Nc1cccc(Oc2nc(Nc3ccc(N4CCN(C)CC4)cc3OC)ncc2Cl)c1`, the IC50 in data set [8] and in data set [1] was 2100 nM in each case.

As to `C=CC(=O)Nc1cc(Oc2nc(Nc3ccc(N4CCN(C)CC4)cc3OC)ccc2N2CCCC(O)C2)ccc1C` (racemic), the IC50 came out at 4.9 nM in data set [3], 7.4 nM in data set [7] and 34.1 nM in data set [1]. Further, the figures for the microsomal CLint in data set [4], in data set [5] and in data set [6] were 6 µL/min/mg, 9 µL/min/mg and 4.9 µL/min/mg, respectively. Moreover, the inhibition result in data set [2] is “inactive”.

On to `C=CC(=O)Nc1cc(Oc2nc(Nc3ccc(N4CCN(C)CC4)cc3OC)ccc2N2CCC(O)C2)ccc1C` (racemic), for which the values for the IC50 in data set [3], in data set [7] and in data set [1] were 28.4 nM, 49.4 nM and 32.3 nM, respectively.

Take `C=CC(=O)Nc1cc(Oc2nc(Nc3ccc(N4CCC(N(C)C)CC4)cn3)ccc2N2CCCCC2)ccc1C`: the IC50 in data set [1] is 307 nM.
